Data reported in ChEMBL document CHEMBL1142048, “Design, synthesis and structure-activity relationship studies of hexahydropyrazinoquinolines as a novel class of potent and selective dopamine receptor 3 (D3) ligands” (Bioorg Med Chem Lett, 2005).

Tests used:
[1] = Binding affinity for D2-like [3H]spiperone receptor was determined using caudate-putamen of adult male Spragueo?=Dawley rats; format: tissue-based, Rattus norvegicus
Procedure, shortened: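 Rat caudate-putamen membranes, adult male Sprague–Dawley. Buffer 50 mM Tris–HCl, 5 mM KCl, 2 mM MgCl2, 2 mM CaCl2, pH 7.4 at 23 °C. [3H]spiperone 0.2 nM, with nonspecific binding defined by 1 μM (+)-butaclamol. Compounds were dissolved in 100% EtOH up to 5 mM (stock). Ki was derived from the radioligand KD.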

D(3) dopamine receptor = D(3) dopamine receptor (Rattus norvegicus, UniProt P19020); experiment: biochemical
[2] = Binding affinity for D1-like [3H]-SCH- 23390 receptor was determined using caudate-putamen of adult male Spragueo?=Dawley rats; format: tissue-based, Rattus norvegicus
Procedure, shortened: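 Rat caudate-putamen membranes, adult male Sprague–Dawley. Buffer 50 mM Tris–HCl, 5 mM KCl, 2 mM MgCl2, 2 mM CaCl2, pH 7.4 at 23 °C. [3H]SCH 23390 0.3 nM, with nonspecific binding defined by 1 μM (+)-butaclamol. Compounds were dissolved in 100% EtOH up to 5 mM (stock).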

Chain of D(3) dopamine receptor (P19020 whole entry): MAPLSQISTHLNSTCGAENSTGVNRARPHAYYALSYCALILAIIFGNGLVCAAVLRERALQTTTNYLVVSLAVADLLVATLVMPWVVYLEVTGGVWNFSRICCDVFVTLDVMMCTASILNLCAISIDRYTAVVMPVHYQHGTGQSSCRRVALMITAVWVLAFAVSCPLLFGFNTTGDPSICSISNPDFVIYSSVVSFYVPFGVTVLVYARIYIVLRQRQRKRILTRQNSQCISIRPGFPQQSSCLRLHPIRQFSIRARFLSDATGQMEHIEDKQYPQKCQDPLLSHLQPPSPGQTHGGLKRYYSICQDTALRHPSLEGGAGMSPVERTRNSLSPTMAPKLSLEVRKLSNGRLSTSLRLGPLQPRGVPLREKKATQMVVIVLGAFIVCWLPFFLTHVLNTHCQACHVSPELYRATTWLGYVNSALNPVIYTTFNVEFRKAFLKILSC

## O=C(NCCCN1CCN2c3ccccc3CCC2C1)c1ccc2ccccc2c1 (stereo not drawn)
[1]
  Ki: 2.44 µM
D(3) dopamine receptor
  Ki: 1.54 µM
[2]
  Ki: 153 µM

## COc1cccc2c1CCC1CN(CCCCNC(=O)c3ccc4ccccc4c3)CCN21 (stereo not drawn)
[1]
  Ki: 0.762 µM
D(3) dopamine receptor
  Ki: 0.0058 µM
[2]
  Ki: 4.6 µM

## O=C(CN1CCN2c3ccccc3CCC2C1)c1ccc(F)cc1 (stereo not drawn)
[1]
  Ki: 3.89 µM
D(3) dopamine receptor
  Ki: 7.49 µM
[2]
  Ki: 7.95 µM

## O=C(CCCCN1CCN2c3ccccc3CCC2C1)c1ccc(F)cc1 (stereo not drawn)
[1]
  Ki: 0.852 µM
D(3) dopamine receptor
  Ki: 0.381 µM
[2]
  Ki: 2.47 µM

## O=C(NCCN1CCN2c3ccccc3CCC2C1)c1ccc(-c2ccccc2)cc1 (stereo not drawn)
[1]
  Ki: > 100 µM
D(3) dopamine receptor
  Ki: 23 µM
[2]
  Ki: > 100 µM

## O=C(NCCCN1CCN2c3ccccc3CCC2C1)c1ccc(-c2ccccc2)cc1 (stereo not drawn)
[1]
  Ki: 0.906 µM
D(3) dopamine receptor
  Ki: 2.52 µM
[2]
  Ki: 0.356 µM

## COc1ccc2c(c1)N1CCN(CCCCNC(=O)c3ccc4ccccc4c3)CC1CC2 (stereo not drawn)
[1]
  Ki: 1.12 µM
D(3) dopamine receptor
  Ki: 0.045 µM
[2]
  Ki: 5.8 µM

## COc1ccccc1N1CCN(CCCCNC(=O)c2ccc3ccccc3c2)CC1 [BP-897]
[1]
  Ki: 0.162 µM
[2]
  Ki: 0.636 µM

## COc1cccc2c1N1CCN(CCCCNC(=O)c3ccc4ccccc4c3)CC1CC2 (stereo not drawn)
[1]
  Ki: 0.258 µM
[2]
  Ki: 6.05 µM

## COc1ccc2c(c1)CCC1CN(CCCCNC(=O)c3ccc4ccccc4c3)CCN21 (stereo not drawn)
[1]
  Ki: > 250 µM
D(3) dopamine receptor
  Ki: 0.244 µM
[2]
  Ki: > 250 µM

## O=C(CCN1CCN2c3ccccc3CCC2C1)c1ccc(F)cc1 (stereo not drawn)
[1]
  Ki: 3.64 µM
D(3) dopamine receptor
  Ki: 2.75 µM
[2]
  Ki: 8.89 µM

## O=C(NCCCCN1CCN2c3ccccc3CCC2C1)c1ccc2ccccc2c1 (stereo not drawn)
[1]
  Ki: 1.57 µM
D(3) dopamine receptor
  Ki: 0.018 µM
[2]
  Ki: 0.791 µM

## O=C(CCCN1CCN2c3ccccc3CCC2C1)c1ccc(F)cc1 (stereo not drawn)
[1]
  Ki: 0.243 µM
D(3) dopamine receptor
  Ki: 0.304 µM
[2]
  Ki: 0.904 µM

## O=C(NCCN1CCN2c3ccccc3CCC2C1)c1ccc2ccccc2c1 (stereo not drawn)
[1]
  Ki: 1.39 µM
D(3) dopamine receptor
  Ki: 1.65 µM
[2]
  Ki: 1.22 µM

## O=C(NCCCCN1CCN2c3ccccc3CCC2C1)c1ccc(-c2ccccc2)cc1 (stereo not drawn)
[1]
  Ki: 0.22 µM
D(3) dopamine receptor
  Ki: 0.022 µM
[2]
  Ki: 0.258 µM
